Screening data from PubChem.
STAT1 act: increases IFN-gamma driven STAT1 reporter signal; NIH 3T3 STAT1-luciferase reporter, luminescence; 100% = IFN-gamma alone, no compound; activation (% of control), % at 5.5 µM; 2.6% of 200,000 active; AID 932;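 active = activation above the screen-wide mean activation plus 3 SD, cut at about 130% in these data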;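 note: raw ratio to IFN-gamma control signal so 100% means no change and 0% no light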
sdo1 growth: compounds rescuing growth of sdo1-depleted yeast, bone marrow failure model; 0.21% of 140,000 active; AID 817; S. cerevisiae sdo1-depleted JHY4D growth rescue, OD600 30 h; active compounds read high; pdr5 snq2 efflux-pump mutant strain; z-score at 10 µM;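 active = z-score above 3 at both the 24 hr and the 30 hr optical density reads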;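 note: z-score against mean and SD of all compound wells on the same plate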
FLuc act counter: affects firefly luciferase, flagging false hits in luciferase stimulation screens. P08659. ATPlite luciferase biochemical, luminescence, 10 min; 0 = ATP-free wells, 1 = DMSO control. activation factor at 10 µM. 200,000 tested, under 10 active;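 active = luciferase activation factor, scaled between plate controls, of at least 2 with compound at 10 µM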
Target sequence (P08659 whole entry, looked up): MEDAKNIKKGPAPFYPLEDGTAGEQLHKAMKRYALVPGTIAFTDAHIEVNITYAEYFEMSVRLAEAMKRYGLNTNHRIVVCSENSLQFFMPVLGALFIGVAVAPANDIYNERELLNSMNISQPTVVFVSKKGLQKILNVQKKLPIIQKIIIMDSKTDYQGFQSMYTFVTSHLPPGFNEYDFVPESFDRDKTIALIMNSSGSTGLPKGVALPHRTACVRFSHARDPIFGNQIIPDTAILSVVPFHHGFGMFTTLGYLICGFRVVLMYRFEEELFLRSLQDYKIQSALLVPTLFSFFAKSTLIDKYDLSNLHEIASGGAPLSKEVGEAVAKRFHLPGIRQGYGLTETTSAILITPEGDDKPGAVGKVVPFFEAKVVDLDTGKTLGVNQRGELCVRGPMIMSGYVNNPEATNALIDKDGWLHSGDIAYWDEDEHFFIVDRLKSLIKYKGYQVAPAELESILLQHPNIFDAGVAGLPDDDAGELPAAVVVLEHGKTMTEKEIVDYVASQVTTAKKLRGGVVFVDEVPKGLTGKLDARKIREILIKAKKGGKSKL
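System: cell-free luciferase reagent; medium: PBS as buffer for the ATP substrate; doses: test compounds dosed from 2 mM stocks in 100% DMSO; incubation: 10 min, room temperature; measured by: luminescence from luciferase reaction; read-out: luciferase activation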
FLuc inh counter: Photinus pyralis luciferase inhibition counter-screen; P08659; ATPLite firefly luciferase biochemical luminescence, 10 min; inhibition, % at 10 µM; 1.5% of 200,000 active; AID 1006;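 active = inhibition above about 50% when tested at 10 µM, limit read from the data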
APP 5'UTR act: APP 5'UTR luciferase reporter activation. SH-SY5Y APP 5'UTR luciferase reporter, luminescence; zero percent = DMSO vehicle wells. activation, % at 2 µM. 1% of 190,000 active;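 active = activation above a set limit, based on mean plus 3 SD of controls, cut at about 140% in these data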
NF-kB expr up: compounds increasing NF-kB expression in human neuronal cells; NF-kB reporter expression; active compounds read high; fold change at 12.5 µM; 1.6% of 190,000 active; AID 1239; in the data active = fold change above about 3.3
* = called active by the depositor. Hits are enriched below; roughly 4.3% of the tested compounds scored in any of these assays.

CN(C)C(=O)Oc1ccc(-c2cn3cc(C(F)(F)F)ccc3n2)cc1 was read as STAT1 act 138*, sdo1 growth -1.5, FLuc act counter 0.5, FLuc inh counter 54*, APP 5'UTR act 31 and NF-kB expr up 2.2.
For CN(C)C(=O)Oc1ccc(-c2cn3cc(Cl)ccc3n2)cc1 the results were STAT1 act 141*, sdo1 growth 1.1, FLuc act counter 0.1, FLuc inh counter 86*, APP 5'UTR act 167* and NF-kB expr up 6.8*.
For CCN(CC)P(=O)(NC(=O)c1cccn1C)N(CC)CC the results were STAT1 act 103, FLuc act counter 1, FLuc inh counter -3, APP 5'UTR act 18 and NF-kB expr up 1.1.
For CC(=O)Nc1ccccc1C(=O)OCc1ccccc1F the results were STAT1 act 145*, FLuc act counter 1.1, FLuc inh counter -9, APP 5'UTR act 3 and NF-kB expr up 0.99.
Cc1cc(C(=O)CS(=O)(=O)c2ccc(F)cc2)cc(C)c1OC(=O)N(C)C was read as STAT1 act 125, FLuc act counter 0.4, FLuc inh counter 63*, APP 5'UTR act 62 and NF-kB expr up 1.9.
Screening O=C(Nc1ccccc1)OC1CN=C(N[N+](=O)[O-])NC1 (stereo unspecified) returned STAT1 act 100, FLuc act counter 1, FLuc inh counter -4, APP 5'UTR act -16 and NF-kB expr up 1.2.
For COc1cccc(N2C(=O)NC(=O)/C(=C/c3ccc4c(c3)Cc3ccccc3-4)C2=O)c1 the results were STAT1 act 131*, FLuc act counter 1, FLuc inh counter -4, APP 5'UTR act 11 and NF-kB expr up 1.1.
For CN(C)C(=O)Oc1ccc([N+](=O)[O-])cc1 the results were STAT1 act 99, FLuc act counter 1, FLuc inh counter 0, APP 5'UTR act 13 and NF-kB expr up 1.5.
For COc1cc(/C=C/C(=O)c2c(O)n(CCc3ccccc3)c(=O)[nH]c2=O)ccc1O the results were STAT1 act 96, sdo1 growth -0.72, FLuc act counter 0.4, FLuc inh counter 56*, APP 5'UTR act 4 and NF-kB expr up 2.8.
Screening COc1ccc(-c2nc3ccccc3c(=O)o2)cc1 returned STAT1 act 107, FLuc act counter 0.5, FLuc inh counter 55*, APP 5'UTR act 19 and NF-kB expr up 2.2.
CCOC(=O)c1c(-n2c(C)cc(C=C3C(=O)NC(=S)NC3=O)c2C)sc2c1CCCC2 was read as STAT1 act 94, sdo1 growth -2.1, FLuc act counter 1, FLuc inh counter -5, APP 5'UTR act 0 and NF-kB expr up 5.6*.
`CN(C)C(=O)Oc1ccc(-c2nnco2)cc1` gave STAT1 act 110, sdo1 growth 1.2, FLuc act counter 1.1, FLuc inh counter -5 and NF-kB expr up 1.1.
COC(=O)C(O)(c1ccc(NC(=O)NC2CCCCC2)cc1)C(F)(F)F (stereo unspecified) was read as STAT1 act 144*, sdo1 growth 0.18, FLuc act counter 0.8, FLuc inh counter 19, APP 5'UTR act 35 and NF-kB expr up 1.2.
For CC(=O)Nc1ccccc1C(=O)OCC(=O)c1ccccc1Cl the results were STAT1 act 120, sdo1 growth -0.74, FLuc act counter 0.7, FLuc inh counter 25, APP 5'UTR act 47 and NF-kB expr up 1.8.
Screening CN(C)C(=O)Oc1cccc(-c2cn3cc(Cl)ccc3n2)c1 returned STAT1 act 122, sdo1 growth -0.62, FLuc act counter 0.3, FLuc inh counter 75*, APP 5'UTR act 46 and NF-kB expr up 1.1.
Screening N#CCCn1cc(C(=O)Nc2ccc(F)cc2)c(-c2ccc([N+](=O)[O-])cc2)n1 returned STAT1 act 93, FLuc act counter 1, FLuc inh counter -4, APP 5'UTR act -12 and NF-kB expr up 0.85.
`O=C(/C=C/c1ccccc1)c1c(O)n(CCc2ccccc2)c(=O)[nH]c1=O` gave STAT1 act 99, sdo1 growth -2, FLuc act counter 0.8, FLuc inh counter 16, APP 5'UTR act 7 and NF-kB expr up 1.5.
Screening O=c1[nH]c(=O)n(-c2ccccc2)c(O)c1N=Nc1ccc(Br)cc1 returned STAT1 act 99, FLuc act counter 0.9, FLuc inh counter 8, APP 5'UTR act 5 and NF-kB expr up 0.95.
`Cc1nc(Cl)sc1C(=O)Nc1ccc2ccccc2c1` gave STAT1 act 134*, sdo1 growth -0.81, FLuc act counter 0.8, FLuc inh counter 16, APP 5'UTR act 94 and NF-kB expr up 5.5*.
`CCOP(=O)(OCC)c1ccc(O)cc1` gave STAT1 act 99, FLuc act counter 1.1, FLuc inh counter -8, APP 5'UTR act 12 and NF-kB expr up 1.4.
CC(=O)Nc1cc(C(=O)N2CCC3(CC2)OCCO3)ccc1Sc1ccc(F)cc1 was read as STAT1 act 93, FLuc act counter 1, FLuc inh counter -5, APP 5'UTR act -1 and NF-kB expr up 1.1.
Screening CC1CCCN(CC(=O)c2ccc(Cl)c(Cl)c2)C1 (stereo unspecified) returned STAT1 act 105, FLuc act counter 1, FLuc inh counter -4, APP 5'UTR act -33 and NF-kB expr up 0.95.
For CC1(C)CN=C(Nc2nc3ccccc3s2)S1 the results were STAT1 act 136*, sdo1 growth -0.21, FLuc act counter 0.7, FLuc inh counter 34, APP 5'UTR act 126 and NF-kB expr up 4.7*.
`Cc1cc(C)[n+](C2C3CC4CC(C3)CC2C4)o1` (stereo unspecified) gave STAT1 act 87, sdo1 growth 0.88, FLuc act counter 1, FLuc inh counter -5, APP 5'UTR act 0 and NF-kB expr up 0.88.
`COC(=O)C(O)(c1ccc(NC(=S)NC(=O)c2ccc(Cl)cc2Cl)cc1)C(F)(F)F` (stereo unspecified) gave STAT1 act 102, sdo1 growth -0.01, FLuc act counter 1.1, FLuc inh counter -8, APP 5'UTR act 15 and NF-kB expr up 1.4.
For CCCCCCOc1ccc(CN2CCN(CC)CC2)cc1 the results were STAT1 act 105, sdo1 growth -0.31, FLuc act counter 0.9, FLuc inh counter 14, APP 5'UTR act 145* and NF-kB expr up 1.1.
CCN1CCN(c2nc3ccccc3s2)CC1 was read as STAT1 act 128, sdo1 growth 0.89, FLuc act counter 0.7, FLuc inh counter 30, APP 5'UTR act 61 and NF-kB expr up 4.7*.
Cc1ccsc1C(=O)C1CCCN(Cc2ccc(-n3cccn3)cc2)C1 (stereo unspecified) was read as STAT1 act 99, FLuc act counter 1.1, FLuc inh counter -5, APP 5'UTR act 24 and NF-kB expr up 1.2.
CCn1c(P(C)(=O)O)nc2cc(NC(=O)c3ccccc3F)ccc21 was read as STAT1 act 95, FLuc act counter 1, FLuc inh counter -3, APP 5'UTR act -3 and NF-kB expr up 0.92.
